According to PubChem BioAssay:
Records with an inconclusive call do not appear.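 How the source made its calls, unless noted: active means viability increase at or above a cutoff of the median across tested compounds plus 3 SD (cut at about 8.5% in these data, passing the limit was not always enough); inconclusive means some gains above the cutoff, reason not given; inactive means the rest.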

Assays:
[1] = S. cerevisiae growth inhibition in permissive medium (OD615), pilot counter-assay for S. cerevisiae lifespan shortening project, permissive growth control (AID 705;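 active means growth inhibition above 25% in both replicates, a cutoff set 3 SD above the mean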); details: OD615, 24 h, at 10 µM, hits give high values
Procedure, shortened: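 Material: engineered DeaD yeast; compound dosing: one dose 10 µM, DMSO 0.25% final; measure: yeast growth inhibition indicated by reduced 24 h OD615; detection: OD615 turbidity read; incubation: cells pre-grown 4 h, then 24 h compound exposure, 30 °C humidified; medium: permissive synthetic complete medium with raffinose and galactose carbon sources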

[2] = S. cerevisiae growth inhibition in restrictive medium, OD615, pilot screen, restrictive growth control, yeast lifespan reduction project (AID 706;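 active means growth inhibition above a set limit, 3 SD over mean compound inhibition, in both replicates, cut at about 43% in these data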;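 further: modified DeaD lifespan yeast strain shifted to restrictive glucose medium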); details: OD615, 48 h, at 10 µM, hits give high values
Procedure, shortened: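 material = engineered S. cerevisiae DeaD strain | medium = glucose-based CSMM-D restrictive medium | times = 4 h pre-incubation, 48 h exposure at 30 °C | technique = OD615 absorbance reading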

[3] = doxorubicin toxicity protection in MRP-1 cells – H69AR cells, CellTiter-Glo, duplicate, MRP-1 activator project, pilot screen (AID 807); details: H69AR viability with doxorubicin, CellTiter-Glo luminescence; at 10 µM; hits give high values;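 further: compound pretreatment 18-22 h then 72 h combined with doxorubicin; 0% = doxorubicin alone and 100% = vehicle without doxorubicin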
[4] = viability of HCT116 without oncogenic beta-catenin – human colon tumor cells, pilot screen (AID 823;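 active means cell viability at or below a set limit in both duplicate runs, the limit being the all-compound median minus 4 SD, cut at about 23% in these data, passing the limit was not always enough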;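 further: 0% = wells killed by 20 µM Hyamine and 100% = untreated DMSO cell wells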); details: HCT116 beta-catenin knockout viability, CellTiter-Glo, 60 h; at 10 µM; hits give low values
[5] = viability of PTEN-null HCT116 cells – cell-based, HCT116 clonal line, CellTiter-Glo, pilot screen (AID 824;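 active means viability at or below 27.92% in each of two runs, the all-compound median minus 4 SD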;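 further: 0% = 20 µM Hyamine control and 100% = vehicle cell control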); details: HCT116 PTEN-deleted viability, 60 h, at 10 µM, hits give low values
[6] = RAM pathway blockade in budding yeast – dse1pr::URA3 reporter, 5-FOA selection, pilot screen (AID 869;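 active means inhibition over a set limit, the all-compound mean plus 3 SD, in both replicate runs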;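 further: 0% = DMSO wells with no growth and 100% = 10 µM 1-NA-PP1 with full growth; RAM network block rescues cells from 5-FOA so hits raise OD615 growth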); details: S. cerevisiae dse1pr::URA3 5-FOA growth, OD615, 2 d; at 10 µM; hits give high values; strain carries analog-sensitive mutant Cbk1 kinase
[7] = RAM signaling pathway blockade in yeast – S. cerevisiae, Pdr1DBD-CYC8 efflux-inhibited sensitized strain, primary screen (AID 1298;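 active means RAM network inhibition above 8.4% in each of two replicates, 3 SD over the compound average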;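 further: 0% = DMSO untreated cells without growth and 100% = 10 µM 1-NA-PP1 full growth; higher means more yeast growth rescued from 5-FOA killing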); details: S. cerevisiae cbk1-as DSE1-URA3 strain, 5-FOA growth OD615, 2 d; at 50 µM; hits give high values

O=C(Cn1ncc2c1-c1ccccc1OC2)Nc1nc2ccccc2s1
inactive: growth inhibition [1] -6.12% | growth inhibition [2] 18.7% | viability increase [3] -6.71% | viability [4] 93.9% | viability [5] 84.5% | inhibition [6] 0.785% | RAM network inhibition [7] -2.15%

CCC(NC(=O)c1ccccc1NC(=O)c1ccco1)C(=O)O (configuration not stated)
inactive: growth inhibition [1] -0.94% | growth inhibition [2] -12.6% | viability increase [3] -4.34% | viability [4] 109% | viability [5] 95.7% | inhibition [6] 0.27% | RAM network inhibition [7] 0.73%

O=C(CCC1CC(=O)Nc2ccccc21)NCc1cccnc1 (configuration not stated)
inactive: growth inhibition [1] -10.7% | growth inhibition [2] -2.23% | viability increase [3] -1.06% | viability [4] 102% | viability [5] 90.5% | inhibition [6] 1.1% | RAM network inhibition [7] 12.5%

Cc1cc(NC(=O)NC2(C(F)(F)F)Oc3ccc(Cl)cc3O2)no1 (configuration not stated)
inactive: growth inhibition [1] -3.33% | growth inhibition [2] -23% | viability increase [3] -5.78% | viability [4] 32.6% | viability [5] 42.5% | inhibition [6] 3.26% | RAM network inhibition [7] 7.87%

O=C1c2ccccc2C(O)N1CCN1CCOCC1 (configuration not stated)
inactive: growth inhibition [1] -0.105% | growth inhibition [2] -6.41% | viability increase [3] -1.24% | viability [4] 94.5% | viability [5] 101% | inhibition [6] 2.64% | RAM network inhibition [7] 1.95%

COc1ccc(CC2CCOC2=O)cc1 (configuration not stated)
inactive: growth inhibition [1] -10.7% | growth inhibition [2] -8.8% | viability increase [3] 0.08% | viability [4] 98% | viability [5] 93.9% | inhibition [6] 1.93% | RAM network inhibition [7] -0.09%

Cc1csc(=N)n1-c1ccc(Cl)cc1
inactive: growth inhibition [1] -6.4% | growth inhibition [2] -7.49% | viability increase [3] 0.86% | viability [4] 82.5% | viability [5] 80.7% | inhibition [6] 1.35% | RAM network inhibition [7] 9.58%

Cc1nc2ccccc2c2oc(C(=O)Nc3ccc4c(c3)OCCO4)cc12
inactive: growth inhibition [1] 6.06% | growth inhibition [2] 10.4% | viability increase [3] -1.19% | viability [4] 87.7% | viability [5] 95.3% | inhibition [6] -0.63% | RAM network inhibition [7] 8.55%

C(=N\n1cnnc1)/C1CCCCC1
inactive: growth inhibition [1] -4.95% | growth inhibition [2] -1.24% | viability increase [3] -2.8% | viability [4] 101% | viability [5] 98.4% | inhibition [6] 0.19% | RAM network inhibition [7] 6.93%

COc1cccc(-n2c(Cc3cc(=O)[nH]c(=O)[nH]3)nnc2SCC(=O)NC2CCCC2)c1
inactive: growth inhibition [1] -6.3% | growth inhibition [2] 8.16% | viability increase [3] -0.03% | viability [4] 101% | viability [5] 101% | inhibition [6] 2.87% | RAM network inhibition [7] -1.25%

CCCNC(=O)Cc1cc(=O)[nH]c(=O)[nH]1
inactive: growth inhibition [1] -14.4% | growth inhibition [2] -17.8% | viability increase [3] 0.56% | viability [4] 105% | viability [5] 101% | inhibition [6] 1.33% | RAM network inhibition [7] 1.73%

COc1ccccc1-c1nnc(NC(=O)c2ccccc2F)o1
inactive: growth inhibition [1] -16.6% | growth inhibition [2] -17.1% | viability increase [3] -5.55% | viability [4] 88.3% | viability [5] 89.7% | inhibition [6] 1.22% | RAM network inhibition [7] 0.16%

CCC1CCCCN1Cc1nc2c(c(=O)n(C)c(=O)n2C)n1Cc1ccccc1 (configuration not stated)
inactive: growth inhibition [1] 6.88% | growth inhibition [2] -0.26% | viability increase [3] 3.7% | viability [4] 75.3% | viability [5] 74.4% | inhibition [6] 2.1% | RAM network inhibition [7] 2.14%

Cc1nc2c3ccccc3n(CC#N)c(=O)n2n1
inactive: growth inhibition [1] -11.8% | growth inhibition [2] -5.63% | viability increase [3] -3.78% | viability [4] 99.9% | viability [5] 95.8% | inhibition [6] 2.66% | RAM network inhibition [7] 0.21%

O=c1[nH]c(NCCCO)nc2c1C1(CCCC1)Cc1ccccc1-2
inactive: growth inhibition [1] -1.02% | growth inhibition [2] -4.91% | viability increase [3] -0.94% | viability [4] 97.1% | viability [5] 96.2% | inhibition [6] -0.175% | RAM network inhibition [7] 6.67%

CCSc1nc2c(cnn2-c2ccc(C)c(C)c2)c(=O)[nH]1
inactive: growth inhibition [1] -2.47% | growth inhibition [2] -2.05% | viability increase [3] -1% | viability [4] 98.8% | viability [5] 94.2% | inhibition [6] 1.42% | RAM network inhibition [7] 7.85%

COc1cccc(N2C(=O)Nc3ccccc3C2(O)C(=O)NCc2ccc3c(c2)OCO3)c1 (configuration not stated)
inactive: growth inhibition [1] -11.5% | growth inhibition [2] -8.59% | viability increase [3] -0.4% | viability [4] 95.9% | viability [5] 99.7% | inhibition [6] 0.51% | RAM network inhibition [7] 9.22%

Cn1c(=O)c2c(nc(CN3CCN(Cc4ccccc4)CC3)n2Cc2ccccc2)n(C)c1=O
inactive: growth inhibition [1] -6.72% | growth inhibition [2] -11.8% | viability increase [3] -0.85% | viability [4] 85.6% | viability [5] 88% | inhibition [6] 2.02% | RAM network inhibition [7] -0.01%

CN(C)c1ccc(C2N(c3ccc(Cl)cc3)C(=O)C3CCCN32)cc1 (configuration not stated)
inactive: growth inhibition [1] -2.63% | growth inhibition [2] 6.78% | viability increase [3] -1.01% | viability [4] 98.1% | viability [5] 98.7% | inhibition [6] 2.37% | RAM network inhibition [7] 1.57%

CCOC(=O)c1csc(NC(=O)C(C)(C)C)n1
inactive: growth inhibition [1] -6.04% | growth inhibition [2] -0.045% | viability increase [3] 2.71% | viability [4] 105% | viability [5] 98.8% | inhibition [6] 0.48% | RAM network inhibition [7] -1.57%

COc1cc(NC(=O)CCCC(=O)OCC(F)(F)C(F)F)nc(OC)n1
inactive: growth inhibition [1] -5.42% | growth inhibition [2] -21.7% | viability increase [3] -0.22% | viability [4] 102% | viability [5] 98.9% | inhibition [6] 1.37% | RAM network inhibition [7] 0.92%

COc1ccc(NS(=O)(=O)c2ccc(OC)c(OC)c2)cc1OC
inactive: growth inhibition [1] -7.13% | growth inhibition [2] 4.59% | viability increase [3] 0.52% | viability [4] 92% | viability [5] 90.7% | inhibition [6] 0.335% | RAM network inhibition [7] 0%

COc1cc2c(cc1OC)C(C(=O)N1CCCC1)C(c1ccccc1F)N(C)C2=O (configuration not stated)
inactive: growth inhibition [1] -23.3% | growth inhibition [2] -16.3% | viability increase [3] -1.68% | viability [4] 91.3% | viability [5] 97% | inhibition [6] 0.27% | RAM network inhibition [7] 3.55%

COc1ccc(-n2nnc3c(=O)n(CC(=O)N4CCCCC4)cnc32)cc1
inactive: growth inhibition [1] -0.235% | growth inhibition [2] 4.3% | viability increase [3] -0.73% | viability [4] 96.1% | viability [5] 94.6% | inhibition [6] 0.975% | RAM network inhibition [7] -0.05%

COc1cccc(-n2c(Cc3cc(=O)[nH]c(=O)[nH]3)nnc2SCC(=O)NC2CCCCC2)c1
inactive: growth inhibition [1] -4.46% | growth inhibition [2] -1.15% | viability increase [3] -1.6% | viability [4] 100% | viability [5] 101% | inhibition [6] 1.86% | RAM network inhibition [7] 3.48%

COc1ccc(S(=O)(=O)n2cnc3cc(C)c(C)cc32)cc1
inactive: growth inhibition [1] 3.51% | growth inhibition [2] 6.05% | viability increase [3] -1.56% | viability [4] 90.9% | viability [5] 93.4% | inhibition [6] 1.26% | RAM network inhibition [7] -1.04%

COc1ccc(N(CC(=O)N2CCCCC2)S(=O)(=O)c2c(C)nn(C)c2C)cc1
inactive: growth inhibition [1] -5.81% | growth inhibition [2] 5.36% | viability increase [3] -2.35% | viability [4] 105% | viability [5] 96.7% | inhibition [6] 1.69% | RAM network inhibition [7] 2.99%

COc1ccc(S(=O)(=O)Cc2ccc(C(=O)NCc3ccc(F)cc3)o2)cc1
inactive: growth inhibition [1] -13.6% | growth inhibition [2] -14.1% | viability increase [3] -0.39% | viability [4] 92.2% | viability [5] 87.5% | inhibition [6] 0.735% | RAM network inhibition [7] 2.4%

CC1CCc2nn(CC(=O)Nc3c(F)cc(F)cc3Br)cc2C1 (configuration not stated)
inactive: growth inhibition [1] -5.22% | growth inhibition [2] -6.17% | viability increase [3] 2.17% | viability [4] 102% | viability [5] 90.3% | inhibition [6] 1.84% | RAM network inhibition [7] 1.57%

Nc1c(NCc2ccccc2F)c(=O)[nH]c(=O)n1Cc1ccccc1
inactive: growth inhibition [1] 0.38% | growth inhibition [2] -8.14% | viability increase [3] -1.53% | viability [4] 106% | viability [5] 100% | inhibition [6] 0.67% | RAM network inhibition [7] 1%

COc1ccc(OC)c2[nH]c(=O)c(CCNC(C)=O)cc12
inactive: growth inhibition [1] -6.6% | growth inhibition [2] 3.73% | viability increase [3] -0.39% | viability [4] 109% | viability [5] 104% | inhibition [6] 2.21% | RAM network inhibition [7] 1.88%

Nc1cccc(C(=O)Nc2ccc3nc(-c4cccnc4)[nH]c3c2)c1
inactive: growth inhibition [1] -2% | growth inhibition [2] -4.3% | viability increase [3] -1.88% | viability [4] 109% | viability [5] 102% | inhibition [6] 2.84% | RAM network inhibition [7] 6.1%

COc1ccc(Cl)cc1NC(=O)C1CCCO1 (configuration not stated)
inactive: growth inhibition [1] 0.985% | growth inhibition [2] -9.53% | viability increase [3] -2.12% | viability [4] 98.9% | viability [5] 94.7% | inhibition [6] 1.42% | RAM network inhibition [7] 2.75%

CC(=O)Nc1ccc2nc(-c3cccs3)[nH]c2c1
inactive: growth inhibition [1] -5.51% | growth inhibition [2] -15.4% | viability increase [3] -2.88% | viability [4] 97.8% | viability [5] 90.3% | inhibition [6] 2.38% | RAM network inhibition [7] 4.66%

CCC(=O)NCCc1cc2ccc(C)cc2[nH]c1=O
inactive: growth inhibition [1] -3.85% | growth inhibition [2] -15.4% | viability increase [3] -1.94% | viability [4] 110% | viability [5] 93.8% | inhibition [6] 2.58% | RAM network inhibition [7] 0.78%

CCOc1ccc(NC(=O)CN(c2ccc(OC)cc2)S(C)(=O)=O)cc1
inactive: growth inhibition [1] 6.96% | growth inhibition [2] -0.54% | viability increase [3] 0.19% | viability [4] 98.1% | viability [5] 98.8% | inhibition [6] 1.7% | RAM network inhibition [7] 4.91%
